{"source": "ChEMBL document CHEMBL1123594", "about": "“Antiradiation compounds. 20. 1-Methylquinolinium(and pyridinium)-2-dithioacetic acid derivatives” (J Med Chem, 1987)", "key": {"[1]": {"system": "Mus musculus", "experiment": "Percent survival was determined over a period of 30 days after intraperitoneal administration of a dose of 75 mg/kg in mice", "format": "functional", "in_short": "(§1)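 Female C57 B16 mice (18-20 g), groups of 10, dosed ip in water or 10-20% aqueous ethanol (sometimes with Klucel or a Tween). Whole-body 1000-rad γ-irradiation 30 min after dosing. Survival was followed over 30 days, and animals alive beyond 30 days were counted as protected. Testing was done at Walter Reed Army Institute of Research.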"}, "[2]": {"system": "Mus musculus", "experiment": "Percent survival was determined over a period of 30 days after intraperitoneal administration of a dose of 37.5 mg/kg in mice", "format": "functional", "conditions": "ip, 720 h", "in_short": "as §1"}, "[3]": {"system": "Mus musculus", "experiment": "Percent survival was determined over a period of 30 days after intraperitoneal administration of a dose of 18.8 mg/kg in mice", "format": "functional", "conditions": "ip, 720 h", "in_short": "as §1"}, "[4]": {"experiment": "Toxic dose was determined after (ip) administration of a dose of 75 mg/kg in mice at 1000-rad-gamma-radiation for 30 mins", "format": "toxicity, organism-based", "set-up": "dose 75 mg/kg", "conditions": "mouse, in vivo", "in_short": "(§2)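 Drug-toxicity deaths were counted within the radioprotection groups: 10 female C57 B16 mice, dosed by the route stated, then given whole-body 1000-rad γ-irradiation 30 min later. Deaths attributed to compound toxicity occurred before day 5 and were scored separately from the 30-day survival count.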"}, "[5]": {"system": "Mus musculus", "experiment": "Percent survival was determined over a period of 30 days after intraperitoneal administration of a dose of 4.7 mg/kg in mice", "format": "functional", "conditions": "ip, 720 h", "in_short": "as §1"}, "[6]": {"experiment": "Toxic dose was determined after (ip) administration of a dose of 18.8 mg/kg in mice at 1000-rad-gamma-radiation for 30 mins", "format": "toxicity, organism-based", "set-up": "dose 18.8 mg/kg", "conditions": "mouse, in vivo", "in_short": "as §2"}, "[7]": {"system": "Mus musculus", "experiment": "Percent survival was determined over a period of 30 days after intraperitoneal administration of a dose of 9.4 mg/kg in mice", "format": "functional", "conditions": "ip, 720 h", "in_short": "as §1"}, "[8]": {"experiment": "Toxic dose was determined after (ip) administration of a dose of 37.5 mg/kg in mice at 1000-rad-gamma-radiation for 30 mins", "format": "toxicity, organism-based", "set-up": "dose 37.5 mg/kg", "conditions": "mouse, in vivo", "in_short": "as §2"}, "[9]": {"species_on_record": "Mus musculus", "experiment": "Percent protective effect was determined in mice using 825 rads for 30 min", "format": "functional"}, "[10]": {"system": "Mus musculus", "experiment": "Percent survival was determined over a period of 30 days after intraperitoneal administration of a dose of 2.34 mg/kg in mice", "format": "functional", "conditions": "ip, 720 h", "in_short": "as §1"}, "[11]": {"system": "Mus musculus", "experiment": "Percent survival was determined over a period of 30 days after intraperitoneal administration of a dose of 9.38 mg/kg in mice", "format": "functional", "conditions": "ip, 720 h", "in_short": "as §1"}, "[12]": {"experiment": "Toxic dose was determined after (ip) administration of a dose of 9.38 mg/kg in mice at 1000-rad-gamma-radiation for 30 mins", "format": "toxicity, organism-based", "set-up": "dose 9.38 mg/kg", "conditions": "mouse, in vivo", "in_short": "as §2"}, "[13]": {"system": "Mus musculus", "experiment": "Percent survival was determined over a period of 30 days after intraperitoneal administration of a dose of 4.69 mg/kg in mice", "format": "functional", "conditions": "ip, 720 h", "in_short": "as §1"}, "[14]": {"system": "Mus musculus", "experiment": "Percent protective effect was determined in mice using 825 rads for 30 min after administration of 350 mg/kg", "format": "functional"}, "[15]": {"system": "Mus musculus", "experiment": "Percent protective effect was determined in mice using 1000 rads for 30 min after administration of 25 mg/kg", "format": "functional"}, "[16]": {"experiment": "Toxic dose was determined after (po) administration of a dose of 300 mg/kg in mice at 1000-rad-gamma-radiation for 30 mins", "format": "toxicity, organism-based", "set-up": "dose 300 mg/kg", "conditions": "mouse, in vivo", "in_short": "as §2"}, "[17]": {"experiment": "Toxic dose was determined after (ip) administration of a dose of 150 mg/kg in mice at 1000-rad-gamma-radiation for 30 mins", "format": "toxicity, organism-based", "set-up": "dose 150 mg/kg", "conditions": "mouse, in vivo", "in_short": "as §2"}, "[18]": {"system": "Mus musculus", "experiment": "Percent survival was determined over a period of 30 days after intraperitoneal administration of a dose of 150 mg/kg in mice", "format": "functional", "conditions": "ip, 720 h", "in_short": "as §1"}, "[19]": {"system": "Mus musculus", "experiment": "Percent survival was determined over a period of 30 days after oral administration of a dose of 150 mg/kg in mice", "format": "functional", "conditions": "720 h", "in_short": "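Female C57 B16 mice (18-20 g), groups of 10, dosed orally. Whole-body 1000-rad γ-irradiation 30 min after dosing. Percent survival was scored over 30 days, with mice surviving beyond 30 days counted as protected.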"}, "[20]": {"system": "Mus musculus", "experiment": "Percent protective effect was determined in mice using 600 rads for 30 min after administration of 100 mg/kg", "format": "functional"}}, "data": [{"smiles": "CN(C)CCNC(=Cc1ccc2ccccc2[n+]1C)NCCN(C)C.[I-]", "values": [{"measurement": "survival at 75 mg/kg", "setting": "[1]; Mus musculus, ip, 720 h", "value": 0, "unit": "%"}, {"measurement": "survival at 37.5 mg/kg", "setting": "[2]", "value": 0, "unit": "%"}, {"measurement": "survival at 18.8 mg/kg", "setting": "[3]", "value": 0, "unit": "%"}, {"measurement": "LD50 at 0.5 h", "setting": "[4]", "value": 90, "unit": "mg/kg"}]}, {"smiles": "COC(CN/C(=C/c1ccc2ccccc2[n+]1C)SC)OC.[I-]", "values": [{"measurement": "survival at 4.7 mg/kg", "setting": "[5]", "value": 0, "unit": "%"}, {"measurement": "LD50 at 0.5 h", "setting": "[6]", "value": 30, "unit": "mg/kg"}, {"measurement": "survival at 18.8 mg/kg", "setting": "[3]", "value": 30, "unit": "%"}, {"measurement": "survival at 9.4 mg/kg", "setting": "[7]", "value": 0, "unit": "%"}]}, {"smiles": "COCCN/C(=C/c1ccc2ccccc2[n+]1C)SC.[I-]", "values": [{"measurement": "LD50 at 0.5 h", "setting": "[8]", "value": 50, "unit": "mg/kg"}, {"measurement": "survival at 37.5 mg/kg", "setting": "[2]", "value": 0, "unit": "%"}, {"measurement": "survival at 18.8 mg/kg", "setting": "[3]", "value": 0, "unit": "%"}, {"measurement": "survival at 9.4 mg/kg", "setting": "[7]", "value": 0, "unit": "%"}]}, {"smiles": "O=[N+]([O-])c1ccc(CSC(=S)C[n+]2ccccc2)cc1.[Cl-]", "values": [{"measurement": "Protective effect", "setting": "[9]", "value": 33, "unit": "%"}]}, {"smiles": "CS/C(=C\\c1ccc2cc(C)ccc2[n+]1C)N1CCOCC1.[I-]", "values": [{"measurement": "survival at 2.34 mg/kg", "setting": "[10]", "value": 0, "unit": "%"}, {"measurement": "survival at 9.38 mg/kg", "setting": "[11]", "value": 60, "unit": "%"}, {"measurement": "LD50 at 0.5 h", "setting": "[12]", "value": 15, "unit": "mg/kg"}, {"measurement": "survival at 4.69 mg/kg", "setting": "[13]", "value": 0, "unit": "%"}]}, {"smiles": "N#CC(C#N)=C([S-])[S-].[K+].[K+]", "values": [{"measurement": "Protective effect", "setting": "[14]", "value": ">25", "unit": "%"}]}, {"smiles": "CS/C(=C\\c1cccc[n+]1C)N1CCN(C)CC1.[I-]", "values": [{"measurement": "survival at 4.7 mg/kg", "setting": "[5]", "value": 0, "unit": "%"}, {"measurement": "LD50 at 0.5 h", "setting": "[6]", "value": 60, "unit": "mg/kg"}, {"measurement": "survival at 18.8 mg/kg", "setting": "[3]", "value": 10, "unit": "%"}, {"measurement": "survival at 9.4 mg/kg", "setting": "[7]", "value": 0, "unit": "%"}]}, {"smiles": "N#CC(C#N)=C([S-])[S-].[Zn+2]", "values": [{"measurement": "Protective effect", "setting": "[15]", "value": "<25", "unit": "%"}]}, {"smiles": "NC(=O)c1ccc[n+](CC(=S)[S-])c1", "values": [{"measurement": "Protective effect", "setting": "[9]", "value": ">45", "unit": "%"}]}, {"smiles": "C=CCSC(=S)C[n+]1ccccc1.[Cl-]", "values": [{"measurement": "Protective effect", "setting": "[9]", "value": ">17", "unit": "%"}]}, {"smiles": "CS/C(=C\\c1ccc2ccccc2[n+]1C)NCCCO.[I-]", "values": [{"measurement": "LD50 at 0.5 h", "setting": "[8]", "value": 50, "unit": "mg/kg"}, {"measurement": "survival at 37.5 mg/kg", "setting": "[2]", "value": 0, "unit": "%"}, {"measurement": "survival at 18.8 mg/kg", "setting": "[3]", "value": 0, "unit": "%"}, {"measurement": "survival at 9.4 mg/kg", "setting": "[7]", "value": 0, "unit": "%"}]}, {"smiles": "CSC(=Cc1ccc2ccccc2[n+]1C)SC.[I-]", "values": [{"measurement": "LD50 at 0.5 h", "setting": "[16]", "value": "> 300", "unit": "mg/kg"}, {"measurement": "LD50 at 0.5 h", "setting": "[17]", "value": 300, "unit": "mg/kg"}, {"measurement": "Survival", "setting": "[1]; 75 mg/kg", "value": 0, "unit": "%"}, {"measurement": "survival at 37.5 mg/kg", "setting": "[2]", "value": 0, "unit": "%"}, {"measurement": "survival at 150 mg/kg", "setting": "[18]", "value": 60, "unit": "%"}, {"measurement": "survival at 150 mg/kg", "setting": "[19]", "value": 10, "unit": "%"}]}, {"smiles": "CCOC(=O)C(C#N)=C([S-])[S-].[K+].[K+]", "values": [{"measurement": "Protective effect", "setting": "[20]", "value": 50, "unit": "%"}]}, {"smiles": "CSC(=Cc1cccc[n+]1C)SC.[I-]", "values": [{"measurement": "survival at 4.7 mg/kg", "setting": "[5]", "value": 0, "unit": "%"}, {"measurement": "LD50 at 0.5 h", "setting": "[6]", "value": 30, "unit": "mg/kg"}, {"measurement": "survival at 18.8 mg/kg", "setting": "[3]", "value": 50, "unit": "%"}, {"measurement": "survival at 9.4 mg/kg", "setting": "[7]", "value": 0, "unit": "%"}]}]}
